Data published in ChEMBL document CHEMBL1136006, “New PET imaging agent for the serotonin transporter: [(18)F]ACF (2-[(2-amino-4-chloro-5-fluorophenyl)thio]-N,N-dimethyl-benzenmethanamine)” (J Med Chem, 2002).
pKi: −log10 of the molar value. Activity calls are given as the source filed them. No cut-off for these calls is given here.

Legend:
[1] = target: T1, Sodium-dependent serotonin transporter (Rattus norvegicus, UniProt P31652); assay: In vitro binding affinity in LLC-PK1 cells by SERT binding assay by using [125I]IDAM as a radioligand; format: cell-based
T1 sequence (P31652 whole entry): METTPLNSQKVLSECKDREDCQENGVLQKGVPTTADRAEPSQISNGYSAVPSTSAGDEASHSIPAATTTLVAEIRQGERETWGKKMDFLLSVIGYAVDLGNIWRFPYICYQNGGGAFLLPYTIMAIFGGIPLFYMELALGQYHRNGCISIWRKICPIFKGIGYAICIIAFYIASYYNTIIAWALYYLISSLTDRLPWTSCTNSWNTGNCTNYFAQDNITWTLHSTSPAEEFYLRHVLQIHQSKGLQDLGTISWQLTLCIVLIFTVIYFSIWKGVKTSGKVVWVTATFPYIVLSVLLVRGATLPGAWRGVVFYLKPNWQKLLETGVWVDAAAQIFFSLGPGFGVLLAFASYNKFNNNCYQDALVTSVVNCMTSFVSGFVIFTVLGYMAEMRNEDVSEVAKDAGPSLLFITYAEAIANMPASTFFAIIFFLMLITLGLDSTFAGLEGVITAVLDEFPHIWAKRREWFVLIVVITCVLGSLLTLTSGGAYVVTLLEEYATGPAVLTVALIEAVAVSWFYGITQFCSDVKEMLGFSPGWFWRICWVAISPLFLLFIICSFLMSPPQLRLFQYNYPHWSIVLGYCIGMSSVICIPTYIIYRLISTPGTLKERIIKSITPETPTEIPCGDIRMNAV
Summary of the method: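 LLC-PK1 membrane homogenates overexpressing SERT. Incubated with 0.4 nM [125I]IDAM and 8–10 competitor concentrations (10^-10 to 10^-5 M) in 50 mM Tris-HCl pH 7.4, 120 mM NaCl, 0.1% BSA for 1 h at room temperature. Nonspecific binding defined with 1 μM IDAM. Filter-bound activity gamma-counted, nonlinear regression. Mean ± SEM, three determinations in duplicate.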

[2] = target: Sodium-dependent dopamine transporter (Rattus norvegicus) (UniProt P23977); assay: Selectivity for Dopamine transporter; No inhibition
Sequence of Sodium-dependent dopamine transporter (Rattus norvegicus) (P23977 whole entry): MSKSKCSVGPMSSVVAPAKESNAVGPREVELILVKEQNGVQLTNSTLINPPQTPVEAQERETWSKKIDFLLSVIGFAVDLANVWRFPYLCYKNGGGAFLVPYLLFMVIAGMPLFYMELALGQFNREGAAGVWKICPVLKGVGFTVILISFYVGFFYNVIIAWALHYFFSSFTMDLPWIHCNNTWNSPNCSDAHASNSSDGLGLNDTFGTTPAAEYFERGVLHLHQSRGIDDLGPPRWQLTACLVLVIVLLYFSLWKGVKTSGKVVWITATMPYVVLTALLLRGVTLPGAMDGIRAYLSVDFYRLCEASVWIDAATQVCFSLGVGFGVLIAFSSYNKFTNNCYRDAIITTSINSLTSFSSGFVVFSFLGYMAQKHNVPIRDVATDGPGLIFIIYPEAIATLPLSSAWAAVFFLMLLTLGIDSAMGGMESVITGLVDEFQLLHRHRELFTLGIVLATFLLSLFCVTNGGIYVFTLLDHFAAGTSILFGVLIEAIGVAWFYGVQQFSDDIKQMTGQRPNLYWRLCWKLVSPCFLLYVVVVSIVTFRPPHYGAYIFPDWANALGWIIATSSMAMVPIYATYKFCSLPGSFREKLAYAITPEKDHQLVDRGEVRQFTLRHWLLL

[3] = target: T1, Sodium-dependent serotonin transporter; assay: Inhibition of 5-HT reuptake (SERT) in rat brain synaptosomes.; format: subcellular
[4] = target: T2, Sodium-dependent noradrenaline transporter (Homo sapiens, UniProt P23975); assay: Selectivity for norepinephrine transporter
T2 sequence (P23975 whole entry, looked up): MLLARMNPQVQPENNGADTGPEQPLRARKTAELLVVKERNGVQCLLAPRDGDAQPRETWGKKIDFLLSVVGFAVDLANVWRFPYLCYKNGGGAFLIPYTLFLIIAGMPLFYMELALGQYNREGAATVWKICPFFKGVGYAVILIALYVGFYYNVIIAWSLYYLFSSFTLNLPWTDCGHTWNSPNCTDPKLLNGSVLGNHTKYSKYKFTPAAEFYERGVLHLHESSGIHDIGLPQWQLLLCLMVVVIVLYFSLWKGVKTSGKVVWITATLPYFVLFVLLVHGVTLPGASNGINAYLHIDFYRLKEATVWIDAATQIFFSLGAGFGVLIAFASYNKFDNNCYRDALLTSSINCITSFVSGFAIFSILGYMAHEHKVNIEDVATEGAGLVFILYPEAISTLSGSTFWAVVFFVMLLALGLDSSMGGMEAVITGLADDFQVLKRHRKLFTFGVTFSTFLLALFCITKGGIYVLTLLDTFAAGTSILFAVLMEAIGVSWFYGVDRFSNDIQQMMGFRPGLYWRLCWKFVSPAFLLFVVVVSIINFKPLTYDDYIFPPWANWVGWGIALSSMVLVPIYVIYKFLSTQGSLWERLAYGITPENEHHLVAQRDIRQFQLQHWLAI

[5] = target: T2, Sodium-dependent noradrenaline transporter; assay: In vitro binding affinity in LLC-PK1 cells by Norepinephrine transporter binding assay by using [125I]-IPT as a radioligand; format: cell-based
Summary of the method: (§1)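 LLC-PK1 cell membrane homogenates overexpressing DAT or NET. Incubated with 0.4 nM [125I]IPT and 8–10 competitor concentrations (10^-10 to 10^-5 M) in 50 mM Tris-HCl pH 7.4, 120 mM NaCl, 0.1% BSA for 1 h at room temperature. Nonspecific binding defined with 10 μM CFT. Filtered, gamma-counted, nonlinear regression. Mean ± SEM of three determinations in duplicate.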

[6] = target: Sodium-dependent dopamine transporter (Rattus norvegicus, UniProt P23977); assay: In vitro binding affinity in LLC-PK1 cells by Dopamine transporter binding assay by using [125I]IPT as a radioligand; format: cell-based; summary of the method: as §1
Sequence of Sodium-dependent dopamine transporter (P23977 whole entry): as the sequence (P23977 whole entry) above

| SMILES | pKi [1] | pKi [5] | pKi [6] | also measured |
| --- | --- | --- | --- | --- |
| Cc1ccc(Sc2ccccc2CN(C)C)c(N)c1 | 8.96 | – | – | – |
| CN(C)Cc1ccccc1Sc1ccc(Cl)cc1CO | – | – | – | NI [2]: inactive; pKi [3]: 8.68; pKi [4]: 7.26 |
| CN(C)C(=O)c1ccccc1Sc1cc(N)c(Cl)cc1[N+](=O)[O-] | 8.62 | 4.82 | 5.52 | – |
| CN(C)Cc1ccccc1Sc1ccc(I)cc1N | – | 6.16 | 6.16 | – |
| COc1ccc(Sc2ccccc2CN(C)C)c(N)c1 | 8.96 | – | – | – |

More lines, in order of rising pKi [1], values ahead:

| pKi [1] | pKi [5] | pKi [6] | SMILES | also measured |
| --- | --- | --- | --- | --- |
| 8.38 | 5.55 | 4.50 | CN(C)Cc1ccccc1Sc1cc(F)c(Cl)cc1[N+](=O)[O-] | – |
| 8.96 | – | – | CN(C)Cc1ccccc1Sc1ccc(CF)cc1N | – |
